# “And” between values parts separate entries of the source, which are not always exact repeats. Identical values can stand only once.
# Columns and labels:
# [1] = target: T1, C-X-C chemokine receptor type 4 (Homo sapiens, UniProt P61073); experiment: (§1) Inhibitory activity based on the inhibition of [Ca2+] mobilization induced by human SDF-1alpha stimulation through CXCR4
# Procedure, shortened: (§2)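 CHO cells transfected with CXCR4 were loaded with Fura-2-AM for 1–2 h and then pretreated with analogue. Recombinant human SDF-1α was added 3 min later. [Ca2+]i rise was measured spectrofluorometrically by a modified Fura-2 method, and IC50 was derived from inhibition of mobilization. Values are the mean of two experiments.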
# [2] = tested on: MT4; experiment: Anti-HIV activity based on the protection against HIV-induced cytopathogenicity in MT-4 cells using MTT method; format: functional, cell-based, Homo sapiens
# Procedure, shortened: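 MT-4 cells challenged with the X4 strain HIV-1 IIIB. Protection from virus-induced cytopathogenicity was read by the MTT method, and EC50 was derived. Values are the mean of at least three experiments.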
# [3] = target: T1, C-X-C chemokine receptor type 4; experiment: as §1; procedure, shortened: as §2; remark: listed apart in the source
# [4] = target: T1, C-X-C chemokine receptor type 4; experiment: (§3) Inhibitory activity based on the inhibition of [Ca2+] mobilization induced by human SDF-1alpha stimulation through C-X-C chemokine receptor type 4; procedure, shortened: as §2
# [5] = target: T1, C-X-C chemokine receptor type 4; experiment: as §3; procedure, shortened: as §2; remark: listed apart in the source
# T1 sequence (P61073 whole entry): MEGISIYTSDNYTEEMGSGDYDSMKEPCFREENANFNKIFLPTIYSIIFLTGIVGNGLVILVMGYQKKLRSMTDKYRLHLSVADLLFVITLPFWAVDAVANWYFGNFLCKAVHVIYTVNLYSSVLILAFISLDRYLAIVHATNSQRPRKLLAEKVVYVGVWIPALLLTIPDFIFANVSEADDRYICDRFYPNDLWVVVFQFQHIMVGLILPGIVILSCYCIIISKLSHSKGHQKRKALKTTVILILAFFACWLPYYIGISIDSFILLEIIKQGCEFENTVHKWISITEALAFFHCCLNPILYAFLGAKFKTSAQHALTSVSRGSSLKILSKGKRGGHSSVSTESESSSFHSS
SMILES,IC50 [1],"EC50 ([2]; Homo sapiens, MT4)",EC50 ([2]; mt4),IC50 [3],IC50 [4],IC50 [5]
C[C@H]1/C=C\[C@@H](CCCCN)NC(=O)[C@H](CCCCN)NC(=O)[C@H](CCCN=C(N)N)NC(=O)[C@H](Cc2ccc(O)cc2)NC(=O)[C@@H](NC(=O)[C@H](CSCc2ccccc2)NC(=O)[C@H](CCCN=C(N)N)NC(=O)[C@@H](N)CCCN=C(N)N)CSSC[C@@H](C(=O)N[C@@H](CCCN=C(N)N)C(N)=O)NC(=O)[C@H](CCCNC(N)=O)NC(=O)[C@H](CCCN=C(N)N)NC(=O)[C@H](Cc2ccc(O)cc2)NC1=O,36 nM,67 nM,45 nM,–,–,–
C[C@H]1/C=C\[C@@H](CCCCN)NC(=O)[C@H](CCCCN)NC(=O)[C@H](CCCN=C(N)N)NC(=O)[C@H](Cc2ccc(O)cc2)NC(=O)[C@@H](NC(=O)[C@H](CSC23C[C@H]4C[C@@H](C2)C[C@@H](C3)C4)NC(=O)[C@H](CCCN=C(N)N)NC(=O)[C@@H](N)CCCN=C(N)N)CSSC[C@@H](C(=O)N[C@@H](CCCN=C(N)N)C(N)=O)NC(=O)[C@H](CCCNC(N)=O)NC(=O)[C@H](CCCN=C(N)N)NC(=O)[C@H](Cc2ccc(O)cc2)NC1=O,170 nM,–,7.1 nM and 17 nM,–,–,–
C[C@H]1/C=C\[C@@H](CCCCN)NC(=O)[C@H](CCCCN)NC(=O)[C@H](CCCNC(=N)N)NC(=O)[C@H](Cc2ccc(O)cc2)NC(=O)[C@@H](NC(=O)[C@H](Cc2ccc3ccccc3c2)NC(=O)[C@H](CCCNC(=N)N)NC(=O)[C@@H](N)CCCN=C(N)N)CSSC[C@@H](C(=O)N[C@@H](CCCNC(=N)N)C(=O)O)NC(=O)[C@H](CCCNC(N)=O)NC(=O)[C@H](CCCNC(=N)N)NC(=O)[C@H](Cc2ccc(O)cc2)NC1=O,7.3 nM,–,–,6.9 nM,–,–
C[C@H]1/C=C\[C@@H](CCCCN)NC(=O)[C@H](CCCCN)NC(=O)[C@H](CCCNC(=N)N)NC(=O)[C@H](Cc2ccc(O)cc2)NC(=O)[C@@H](NC(=O)[C@H](Cc2c[nH]c3ccccc23)NC(=O)[C@H](CCCNC(=N)N)NC(=O)[C@@H](N)CCCN=C(N)N)CSSC[C@@H](C(=O)N[C@@H](CCCNC(=N)N)C(=O)O)NC(=O)[C@H](CCCNC(N)=O)NC(=O)[C@H](CCCNC(=N)N)NC(=O)[C@H](Cc2ccc(O)cc2)NC1=O,–,–,–,–,27 nM,30 nM
C[C@H]1/C=C\[C@@H](CCCCN)NC(=O)[C@H](CCCCN)NC(=O)[C@H](CCCN=C(N)N)NC(=O)[C@H](Cc2ccc(O)cc2)NC(=O)[C@@H](NC(=O)[C@H](Cc2c[nH]c3ccccc23)NC(=O)[C@H](CCCN=C(N)N)NC(=O)[C@@H](N)CCCN=C(N)N)CSSC[C@@H](C(=O)N[C@@H](CCCN=C(N)N)C(N)=O)NC(=O)[C@H](CCCNC(N)=O)NC(=O)[C@H](CCCN=C(N)N)NC(=O)[C@H](Cc2ccc(O)cc2)NC1=O,–,3.7 nM,2.9 nM,5 nM,–,–
C[C@H]1/C=C\[C@@H](CCCCN)NC(=O)[C@H](CCCCN)NC(=O)[C@H](CCCN=C(N)N)NC(=O)[C@H](Cc2ccc(O)cc2)NC(=O)[C@@H](NC(=O)[C@H](Cc2ccc3ccccc3c2)NC(=O)[C@H](CCCN=C(N)N)NC(=O)[C@@H](N)CCCN=C(N)N)CSSC[C@@H](C(=O)N[C@@H](CCCN=C(N)N)C(N)=O)NC(=O)[C@H](CCCNC(N)=O)NC(=O)[C@H](CCCN=C(N)N)NC(=O)[C@H](Cc2ccc(O)cc2)NC1=O,10 nM,–,4.7 nM and 1.9 nM,5 nM,–,–
